Laboratory results reported in ChEMBL document CHEMBL4145471, “New 1,5 and 2,5-disubstituted tetrazoles-dependent activity towards surface barrier of Candida albicans” (Eur J Med Chem, 2018).

Legend:
[1] = system: Candida albicans; experiment: Synergistic antifungal activity against Candida albicans ATCC 90028 at 10 ug/ml after 48 hrs in presence of 80 ug/ml fluconazol by checkerboard assay relative to control; assay type: functional
Summary of the method: (§1)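 Checkerboard in C. albicans ATCC 90028, inoculum prepared per CLSI M27-A3 in RPMI. Fluconazole serially diluted 80-1.25 µg/mL across the plate against the partner compound at 80-1.25 µg/mL final. Incubated 48 h at 35°C. Metabolic activity read by XTT reduction at 475 nm (660 nm reference), given as % of the untreated growth control.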

[2] = system: Candida albicans; experiment: Antifungal activity against Candida albicans ATCC 90028 at 16 ug/ml after 18 hrs relative to control; assay type: functional
Summary of the method: (§2)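 Planktonic broth microdilution per M27-A3 in MOPS-buffered RPMI 1640 (pH 7.0), final inoculum 1.8×10^3 cells/mL, compounds 0.0313–16 µg/mL from 1600 µg/mL stocks in ethanol or DMSO. Incubated at 35°C without agitation; OD405 read at 18 and 48 h. % inhibition was derived from test, sterility (no inoculum) and solvent growth-control wells. Amphotericin B at 0.5 µg/mL served as the 100% control.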

[3] = system: Candida albicans; experiment: Synergistic antifungal activity against Candida albicans ATCC 90028 at 5 ug/ml after 48 hrs in presence of 80 ug/ml fluconazol by checkerboard assay relative to control; assay type: functional; summary of the method: as §1
[4] = system: Candida albicans; experiment: Synergistic antifungal activity against Candida albicans ATCC 90028 at 40 ug/ml after 48 hrs in presence of 5 ug/ml fluconazol by checkerboard assay relative to control; assay type: functional; summary of the method: as §1
[5] = system: Candida albicans; experiment: Antifungal activity against Candida albicans ATCC 90028 at 0.125 ug/ml after 48 hrs relative to control; assay type: functional; summary of the method: as §2
[6] = system: Candida albicans; experiment: Synergistic antifungal activity against Candida albicans ATCC 90028 at 10 ug/ml after 48 hrs in presence of 5 ug/ml fluconazol by checkerboard assay relative to control; assay type: functional
Summary of the method: (§3)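 Checkerboard per M27-A3 against ATCC 90028: fluconazole at 80–1.25 µg/mL horizontally and partner compound at 80–1.25 µg/mL vertically, 100 µL yeast inoculum per well, 35°C for 48 h. After 48 h, metabolic activity was measured by XTT reduction at 475 nm (660 nm reference) relative to untreated growth control. FIC index is the sum of the FICs; <1 was defined as synergism and >1 as antagonism.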

[7] = system: Candida albicans; experiment: Antifungal activity against Candida albicans ATCC 90028 at 4 ug/ml after 48 hrs relative to control; assay type: functional; summary of the method: as §2
[8] = system: Candida albicans; experiment: Antifungal activity against Candida albicans ATCC 90028 assessed as metabolic activity at 40 ug/ml after 48 hrs in presence of 10 ug/ml fluconazol by XTT assay relative to control
[9] = system: Candida albicans; experiment: Synergistic antifungal activity against Candida albicans ATCC 90028 at 5 ug/ml after 48 hrs in presence of 20 ug/ml fluconazol by checkerboard assay relative to control; assay type: functional; summary of the method: as §1
[10] = system: Candida albicans; experiment: Synergistic antifungal activity against Candida albicans ATCC 90028 at 2.5 ug/ml after 48 hrs in presence of 1.25 ug/ml fluconazol by checkerboard assay relative to control; assay type: functional
Summary of the method: (§4)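 Checkerboard microdilution (M27-A3) on C. albicans ATCC 90028 in RPMI 1640: fluconazole (80-1.25 µg/mL) crossed with tetrazole (80-1.25 µg/mL final), incubated at 35°C for 48 h. Growth by OD405 at 18 and 48 h, endpoint taken as 100% inhibition. FIC index = sum of the two agents' FICs; <1 synergism, >1 antagonism.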

[11] = system: Candida albicans; experiment: Antifungal activity against Candida albicans ATCC 90028 assessed as inhibition of metabolic activity at 10 ug/ml after 48 hrs in presence of 2.5 ug/ml fluconazol by XTT assay relative to control; assay type: functional; conditions: values are per cent of control
Summary of the method: (§5)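 C. albicans ATCC 90028 in checkerboard: fluconazole serial dilutions (80-1.25 µg/mL) crossed with tetrazole (80-1.25 µg/mL final), M27-A3 inoculum in RPMI 1640, 35°C for 48 h. Metabolic activity measured by XTT reduction, read at 475 nm (660 nm reference). Activity expressed relative to untreated growth control absorbance.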

[12] = system: Candida albicans; experiment: Synergistic antifungal activity against Candida albicans ATCC 90028 at 2.5 ug/ml after 48 hrs in presence of 80 ug/ml fluconazol by checkerboard assay relative to control; assay type: functional; summary of the method: as §4
[13] = system: Candida albicans; experiment: Synergistic antifungal activity against Candida albicans ATCC 90028 at 1.25 ug/ml after 48 hrs in presence of 10 ug/ml fluconazol by checkerboard assay relative to control; assay type: functional; summary of the method: as §3
[14] = system: Candida albicans; experiment: Antifungal activity against Candida albicans ATCC 90028 assessed as inhibition of metabolic activity at 2.5 ug/ml after 48 hrs in presence of 1.25 ug/ml fluconazol by XTT assay relative to control; assay type: functional; conditions: values are per cent of control; summary of the method: as §5
[15] = system: Candida albicans; experiment: Antifungal activity against Candida albicans ATCC 90028 assessed as inhibition of metabolic activity at 5 ug/ml after 48 hrs in presence of 10 ug/ml fluconazol by XTT assay relative to control; assay type: functional; conditions: values are per cent of control
Summary of the method: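 Checkerboard against strain ATCC 90028, inoculum per M27-A3: fluconazole 80-1.25 µg/mL on one axis, tetrazole 80-1.25 µg/mL on the other. Plates at 35°C for 48 h, then XTT metabolic reduction read at 475 nm (660 nm reference). Activity is the drop in mean absorbance against untreated growth control. FICs and their summed FIC index are taken at 50% reduction in metabolic activity.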

[16] = system: Candida albicans; experiment: Synergistic antifungal activity against Candida albicans ATCC 90028 at 80 ug/ml after 48 hrs in presence of 40 ug/ml fluconazol by checkerboard assay relative to control; assay type: functional; summary of the method: as §1
[17] = system: Candida albicans; experiment: Synergistic antifungal activity against Candida albicans ATCC 90028 at 10 ug/ml after 48 hrs in presence of 40 ug/ml fluconazol by checkerboard assay relative to control; assay type: functional; summary of the method: as §3
[18] = system: Candida albicans; experiment: Antifungal activity against Candida albicans ATCC 90028 assessed as inhibition of metabolic activity at 2.5 ug/ml after 48 hrs in presence of 40 ug/ml fluconazol by XTT assay relative to control; assay type: functional; conditions: values are per cent of control; summary of the method: as §5
[19] = system: Candida albicans; experiment: Synergistic antifungal activity against Candida albicans ATCC 90028 assessed as fluconazol FIC at 1.25 to 80 ug/ml after 48 hrs by checkerboard assay; assay type: functional; summary of the method: as §3
[20] = system: Candida albicans; experiment: Antifungal activity against Candida albicans ATCC 90028 at 0.5 ug/ml after 18 hrs relative to control; assay type: functional; summary of the method: as §2
[21] = system: Candida albicans; experiment: Antifungal activity against Candida albicans ATCC 90028 assessed as metabolic activity at 40 ug/ml after 48 hrs in presence of 20 ug/ml fluconazol by XTT assay relative to control
[22] = system: Candida albicans; experiment: Antifungal activity against Candida albicans ATCC 90028 assessed as inhibition of metabolic activity at 2.5 ug/ml after 48 hrs in presence of 80 ug/ml fluconazol by XTT assay relative to control; assay type: functional; conditions: values are per cent of control; summary of the method: as §5
[23] = system: Candida albicans; experiment: Antifungal activity against Candida albicans ATCC 90028 at 0.5 ug/ml after 48 hrs relative to control; assay type: functional; summary of the method: as §2

With ClCCCn1nnnc1-c1ccccc1Cl the “growth inhibition (GI)” value [1] was 99.43%, the Activity [2] was 99.62% and the “growth inhibition (GI)” value [3] was 99.34%. For the same molecule, the “growth inhibition (GI)” value [4] was 98.95%, the Activity [5] was 99.43% and the “growth inhibition (GI)” value [6] was 98.9%. The Activity [7] was 99.41%, the Metabolic activity [8] was 70.86% and the “growth inhibition (GI)” value [9] was 99.67%. For the same molecule, the “growth inhibition (GI)” value [10] was 100%, the residual activity [11] was 79.69% and the “growth inhibition (GI)” value [12] was 99.49%. The “growth inhibition (GI)” value [13] was 99.66%, the residual activity [14] was 0% and the residual activity [15] was 66.6%. For the same molecule, the “growth inhibition (GI)” value [16] was 99.79%, the “growth inhibition (GI)” value [17] was 99.29% and the residual activity [18] was 97.62%. The FIC [19] was 5, the “fold change (FC)” value [19] was 5 and the Activity [20] was 98.4%. The Metabolic activity [21] was 74.1%, the residual activity [22] was 80.42% and the Activity [23] was 99.22%.
With Cc1ccc(-c2nnn(CCCN3CCOCC3)n2)cc1 the “growth inhibition (GI)” value [1] was 99.21%, the Activity [2] was 99.87% and the “growth inhibition (GI)” value [3] was 99.47%. For the same molecule, the “growth inhibition (GI)” value [4] was 98.83%, the Activity [5] was 98.96% and the “growth inhibition (GI)” value [6] was 98.12%. The Activity [7] was 99.45%, the Metabolic activity [8] was 28.26% and the “growth inhibition (GI)” value [9] was 99.16%. For the same molecule, the “growth inhibition (GI)” value [10] was 98.95%, the residual activity [11] was 100% and the “growth inhibition (GI)” value [12] was 99.19%. The “growth inhibition (GI)” value [13] was 99.59%, the residual activity [14] was 100% and the residual activity [15] was 81.48%. For the same molecule, the “growth inhibition (GI)” value [16] was 99.21%, the “growth inhibition (GI)” value [17] was 98.78% and the residual activity [18] was 100%. It also gave an FIC [19] of 5, an Activity [20] of 98.99% and a Metabolic activity [21] of 54.14%. The residual activity [22] was 84.01% and the Activity [23] was 99.18%.
CCOC(=O)CCn1nnc(-c2ccccc2)n1 was tested, and the “growth inhibition (GI)” value [1] was 99.49%, the Activity [2] was 99.95% and the “growth inhibition (GI)” value [3] was 99.61%. For the same molecule, the “growth inhibition (GI)” value [4] was 98.93%, the Activity [5] was 99.18% and the “growth inhibition (GI)” value [6] was 98.97%. The Activity [7] was 99.68%, the Metabolic activity [8] was 56.45% and the “growth inhibition (GI)” value [9] was 99.58%. The “growth inhibition (GI)” value [10] was 99.79%, the residual activity [11] was 71.14% and the “growth inhibition (GI)” value [12] was 99.54%. The “growth inhibition (GI)” value [13] was 99.65%, the residual activity [14] was 90.2% and the residual activity [15] was 69.35%. The “growth inhibition (GI)” value [16] was 99.34%, the “growth inhibition (GI)” value [17] was 99.34% and the residual activity [18] was 92.82%. For the same molecule, the FIC [19] was 5, the Activity [20] was 98.97% and the Metabolic activity [21] was 54.82%. The residual activity [22] was 72.63% and the Activity [23] was 99.31%.
